In paper PMC7918756 (The Journal of Experimental Medicine, 2021):
Values belong to the molecule of their own block, whether it stands above or below them.

Tests used:
[1] = test system: HASMCs (human primary bronchial smooth muscle cells); assay: impedance-based HASMC contraction assay; assay type: cell-based
[2] = IV/PO PK, summary across preclinical species; assay type: in vivo
[3] = molecular target: cynomolgus (cyno) monkey TRPA1 (Macaca fascicularis, UniProt A0A2K5VSJ1); assay: CHO cell line FLIPR Ca2+ assay, CA-evoked; assay type: cell-based
cynomolgus (cyno) monkey TRPA1, sequence (A0A2K5VSJ1 26-1144): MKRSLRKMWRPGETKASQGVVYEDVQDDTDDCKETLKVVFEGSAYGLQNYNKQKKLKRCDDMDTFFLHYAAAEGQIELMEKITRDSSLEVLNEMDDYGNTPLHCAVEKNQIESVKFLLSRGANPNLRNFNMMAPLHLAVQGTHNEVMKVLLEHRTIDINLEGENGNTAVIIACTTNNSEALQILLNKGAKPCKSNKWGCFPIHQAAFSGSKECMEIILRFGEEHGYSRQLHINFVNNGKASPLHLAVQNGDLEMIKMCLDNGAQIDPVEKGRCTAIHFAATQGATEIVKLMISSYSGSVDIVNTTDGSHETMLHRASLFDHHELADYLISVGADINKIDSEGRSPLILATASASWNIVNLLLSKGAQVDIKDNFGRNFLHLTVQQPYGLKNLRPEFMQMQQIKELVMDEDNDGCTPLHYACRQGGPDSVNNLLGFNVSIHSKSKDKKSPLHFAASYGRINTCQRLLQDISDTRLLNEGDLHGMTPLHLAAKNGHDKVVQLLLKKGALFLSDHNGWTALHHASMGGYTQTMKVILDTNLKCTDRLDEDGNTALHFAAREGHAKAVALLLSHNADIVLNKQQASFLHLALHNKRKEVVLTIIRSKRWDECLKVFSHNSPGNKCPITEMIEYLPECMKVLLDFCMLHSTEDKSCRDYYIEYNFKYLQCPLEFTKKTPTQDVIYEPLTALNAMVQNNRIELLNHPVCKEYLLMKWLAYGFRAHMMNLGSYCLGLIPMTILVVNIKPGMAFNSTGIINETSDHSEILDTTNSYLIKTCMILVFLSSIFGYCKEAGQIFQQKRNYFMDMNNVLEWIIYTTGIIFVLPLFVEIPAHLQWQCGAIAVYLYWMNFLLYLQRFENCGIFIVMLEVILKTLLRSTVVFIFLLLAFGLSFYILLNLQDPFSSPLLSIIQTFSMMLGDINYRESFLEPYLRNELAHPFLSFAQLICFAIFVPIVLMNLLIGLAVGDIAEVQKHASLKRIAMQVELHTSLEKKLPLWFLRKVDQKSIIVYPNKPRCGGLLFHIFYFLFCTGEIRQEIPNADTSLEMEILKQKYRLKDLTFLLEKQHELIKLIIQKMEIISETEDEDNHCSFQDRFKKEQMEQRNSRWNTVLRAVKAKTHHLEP

dog TRPA1 = dog TRPA1 (Canis lupus familiaris, UniProt A0A8I3Q1Q7); assay: CHO cell line FLIPR Ca2+ assay, CA-evoked; assay type: cell-based
dog TRPA1, sequence (A0A8I3Q1Q7 1-1118): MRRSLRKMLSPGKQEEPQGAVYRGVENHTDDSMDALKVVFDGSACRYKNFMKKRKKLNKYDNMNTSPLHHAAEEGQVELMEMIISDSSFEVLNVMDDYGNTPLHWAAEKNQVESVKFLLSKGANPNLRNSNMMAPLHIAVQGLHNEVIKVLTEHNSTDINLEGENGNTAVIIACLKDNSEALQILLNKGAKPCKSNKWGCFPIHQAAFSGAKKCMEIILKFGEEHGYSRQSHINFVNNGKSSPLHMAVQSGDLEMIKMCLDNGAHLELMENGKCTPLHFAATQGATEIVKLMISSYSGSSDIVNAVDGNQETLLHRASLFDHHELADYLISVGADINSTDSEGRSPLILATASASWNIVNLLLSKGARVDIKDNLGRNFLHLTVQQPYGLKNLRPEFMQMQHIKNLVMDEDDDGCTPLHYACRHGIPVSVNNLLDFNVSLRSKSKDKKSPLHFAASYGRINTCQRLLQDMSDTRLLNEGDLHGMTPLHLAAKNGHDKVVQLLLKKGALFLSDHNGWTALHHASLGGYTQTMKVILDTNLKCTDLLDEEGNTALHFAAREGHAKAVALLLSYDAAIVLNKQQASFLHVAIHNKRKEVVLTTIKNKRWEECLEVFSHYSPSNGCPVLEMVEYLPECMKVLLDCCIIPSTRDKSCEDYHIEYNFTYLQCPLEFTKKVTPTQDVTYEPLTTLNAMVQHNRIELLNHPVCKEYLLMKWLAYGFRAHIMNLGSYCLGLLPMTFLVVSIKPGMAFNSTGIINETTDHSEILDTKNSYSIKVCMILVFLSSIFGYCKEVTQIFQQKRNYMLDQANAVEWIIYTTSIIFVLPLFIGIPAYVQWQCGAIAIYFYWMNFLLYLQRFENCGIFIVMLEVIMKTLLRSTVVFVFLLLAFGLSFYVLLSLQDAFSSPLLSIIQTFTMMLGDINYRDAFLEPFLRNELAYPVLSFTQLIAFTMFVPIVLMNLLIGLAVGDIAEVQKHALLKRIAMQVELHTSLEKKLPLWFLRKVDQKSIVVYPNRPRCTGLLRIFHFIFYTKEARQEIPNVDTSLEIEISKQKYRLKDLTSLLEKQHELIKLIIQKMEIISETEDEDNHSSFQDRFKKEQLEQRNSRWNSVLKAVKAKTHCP

[4] = test system: cross-species hepatocytes; assay: hepatocyte metabolic stability, cross-species summary; assay type: in vitro ADME
Summary of the method: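 Test compound at 1 µM was incubated with pooled cryopreserved hepatocytes from female CD-1 mouse, male Sprague-Dawley rat, male beagle dog, male cynomolgus monkey and mixed-gender human.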

rats [5] = assay: OVA challenge model of asthma in rats; assay type: in vivo, rat; details: oral
Summary of the method: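 Sensitised Brown Norway rats were challenged from day 28 with aerosolised 2% OVA in PBS, 30 min daily for 4 consecutive days. Vehicle or test compound was gavaged 3 h before each challenge; dexamethasone 5 mg/kg orally was the positive control. BALF was collected 24 h after the final treatment, eight rats per group.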

guinea pig TRPA1 = guinea pig TRPA1 (Cavia porcellus, UniProt H0VJD1); assay: CHO cell line FLIPR Ca2+ assay, CA-evoked; assay type: cell-based
rats [6] = assay: AITC-induced dermal blood flow; assay type: in vivo, rat; details: oral 3 or 10 mg/kg, 3 h before AITC skin challenge
Summary of the method: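 Rats dosed orally 3 h before imaging with 0, 3.0 or 10.0 mg/kg test compound in 85% MCT / 15% DMSO. Topical AITC skin challenge. Dermal blood flow recorded by laser speckle contrast imaging. Traces normalised to fold-change by subtracting and dividing by the mean baseline DBF before AITC. DBF rise-time and maximal level assessed.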

human TRPV1 = human TRPV1 (Homo sapiens, UniProt Q8NER1); assay: Ca2+ responses evoked by 30 nM capsaicin; assay type: cell-based
healthy volunteers [7] = assay: Phase 1 SAD study, AITC skin challenge; assay type: in vivo, human
Summary of the method: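 Randomised, double-blind, single ascending oral dose study in fasted healthy volunteers: six active and two placebo per cohort, at 25, 75, 200 or 600 mg (tablets). AITC skin challenge was at 3 h (25 mg), 8 h (75 mg) or 6 h (200/600 mg) post-dose. DBF was recorded by LSCI from 2 min before to 21 min after AITC. Pain and itch were rated 0–10 at 2–20 min. DBF AUC0–10 min and maximal scores were compared with pooled placebo (Dunnett's); plasma concentrations were measured by validated bioanalysis.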

guinea pigs [8] = assay: AITC-induced dermal blood flow; assay type: in vivo, guinea pig; details: oral 5, 15 or 45 mg/kg, 3.5 h before AITC skin challenge
Summary of the method: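 Female Hartley guinea pigs, 5 wk old, were dosed orally with 0, 5, 15 or 45 mg/kg test compound in 85% MCT/15% DMSO, 3.5 h before topical AITC. Dermal blood flow was imaged by laser speckle contrast imaging. Traces were normalised to fold-change against the mean pre-AITC baseline.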

rats [9] = assay: AITC-induced vascular leakage; assay type: in vivo, rat; details: rats, 1, 3 and 10 mg/kg, 3 h before topical AITC
Summary of the method: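 Rats dosed 3 h beforehand were given 2% Evans blue i.v. (saline, 2.5 ml/kg) under isoflurane. Then 25 µl 20% AITC went on one ear and mineral oil on the other. Ear thickness was measured. At 20 min after AITC, dye was extracted in formamide (24 h, 65°C) and read at 620 nm.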

rats [10] = assay: AITC-induced nocifensive behavior in rats; assay type: in vivo, rat
Summary of the method: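 Rats pretreated with test compound at the indicated doses, then given intraplantar AITC. Nocifensive behaviour scored as flinching plus hind paw–directed licking and biting. Data reported as mean ± SEM.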

healthy volunteers [11] = assay: Phase 1 SAD study, safety and tolerability; assay type: in vivo, human; details: single oral dose 25-600 mg
Summary of the method: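 Healthy volunteers received a single oral dose, fasted, randomised 6 active:2 placebo per cohort at 25, 75, 200 or 600 mg. Safety and tolerability was the primary outcome. Escalation targeted about two- to threefold exposure increases, decided after review of safety and PK data up to 72 h post-dose.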

human TRPC6 = molecular target: T1, human TRPC6 (Homo sapiens, UniProt Q9Y210); assay: membrane potential assay using 75 μM carbochol; assay type: cell-based
T1 sequence (Q9Y210 1-931): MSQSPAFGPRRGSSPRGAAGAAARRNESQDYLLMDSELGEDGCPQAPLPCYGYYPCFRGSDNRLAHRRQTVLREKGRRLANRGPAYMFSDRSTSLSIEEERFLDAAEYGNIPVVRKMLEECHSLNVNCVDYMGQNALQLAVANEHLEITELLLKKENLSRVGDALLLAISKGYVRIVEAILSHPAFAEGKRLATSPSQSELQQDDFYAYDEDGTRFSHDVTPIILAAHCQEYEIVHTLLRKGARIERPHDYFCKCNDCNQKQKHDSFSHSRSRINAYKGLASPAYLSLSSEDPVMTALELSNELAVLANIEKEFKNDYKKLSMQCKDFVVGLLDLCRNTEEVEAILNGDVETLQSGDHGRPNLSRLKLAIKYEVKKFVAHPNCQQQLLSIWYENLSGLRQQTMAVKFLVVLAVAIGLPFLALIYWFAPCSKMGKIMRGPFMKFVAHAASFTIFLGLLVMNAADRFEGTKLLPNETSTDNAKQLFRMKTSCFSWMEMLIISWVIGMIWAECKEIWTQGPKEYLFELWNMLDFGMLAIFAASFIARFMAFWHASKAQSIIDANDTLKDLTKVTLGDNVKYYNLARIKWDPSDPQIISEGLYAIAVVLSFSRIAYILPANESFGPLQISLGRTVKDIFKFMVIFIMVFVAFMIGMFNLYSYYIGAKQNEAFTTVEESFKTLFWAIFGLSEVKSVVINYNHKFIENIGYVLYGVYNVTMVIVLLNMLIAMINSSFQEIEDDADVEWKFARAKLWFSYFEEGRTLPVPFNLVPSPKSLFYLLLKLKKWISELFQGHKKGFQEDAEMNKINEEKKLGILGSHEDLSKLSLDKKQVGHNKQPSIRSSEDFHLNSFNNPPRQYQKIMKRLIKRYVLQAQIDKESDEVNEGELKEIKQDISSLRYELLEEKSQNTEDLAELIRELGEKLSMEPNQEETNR

MDCK permeability = assay type: in vitro ADME, canine; details: dog
Summary of the method: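 MDCK cells were seeded at 2.5 × 10^5 cells/ml and grown 4 d at 37°C, 5% CO2. Medium was DMEM/Earle's balanced salt solution with 10% FBS, renewed on day 2 and the day before the assay.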

HASMCs = assay: calcium imaging, AITC-induced calcium flux in primary cells; assay type: cell-based, human; details: HASMCs treated with TRPA1 agonist AITC
Summary of the method: (§1)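 Cells were imaged 15–24 h after plating, with fluorescence sampled at 0.5 Hz. TRPA1 activity was evoked by perfusing saline containing 50 µM AITC.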

HLFs = assay: as above; assay type: cell-based, human; details: HLFs treated with TRPA1 agonist AITC
Summary of the method: as §1

mouse TRPA1 = mouse TRPA1 (Mus musculus, UniProt Q8BLA8); assay: CHO cell line FLIPR Ca2+ assay, CA-evoked; assay type: cell-based
mouse TRPA1, sequence (Q8BLA8 whole entry): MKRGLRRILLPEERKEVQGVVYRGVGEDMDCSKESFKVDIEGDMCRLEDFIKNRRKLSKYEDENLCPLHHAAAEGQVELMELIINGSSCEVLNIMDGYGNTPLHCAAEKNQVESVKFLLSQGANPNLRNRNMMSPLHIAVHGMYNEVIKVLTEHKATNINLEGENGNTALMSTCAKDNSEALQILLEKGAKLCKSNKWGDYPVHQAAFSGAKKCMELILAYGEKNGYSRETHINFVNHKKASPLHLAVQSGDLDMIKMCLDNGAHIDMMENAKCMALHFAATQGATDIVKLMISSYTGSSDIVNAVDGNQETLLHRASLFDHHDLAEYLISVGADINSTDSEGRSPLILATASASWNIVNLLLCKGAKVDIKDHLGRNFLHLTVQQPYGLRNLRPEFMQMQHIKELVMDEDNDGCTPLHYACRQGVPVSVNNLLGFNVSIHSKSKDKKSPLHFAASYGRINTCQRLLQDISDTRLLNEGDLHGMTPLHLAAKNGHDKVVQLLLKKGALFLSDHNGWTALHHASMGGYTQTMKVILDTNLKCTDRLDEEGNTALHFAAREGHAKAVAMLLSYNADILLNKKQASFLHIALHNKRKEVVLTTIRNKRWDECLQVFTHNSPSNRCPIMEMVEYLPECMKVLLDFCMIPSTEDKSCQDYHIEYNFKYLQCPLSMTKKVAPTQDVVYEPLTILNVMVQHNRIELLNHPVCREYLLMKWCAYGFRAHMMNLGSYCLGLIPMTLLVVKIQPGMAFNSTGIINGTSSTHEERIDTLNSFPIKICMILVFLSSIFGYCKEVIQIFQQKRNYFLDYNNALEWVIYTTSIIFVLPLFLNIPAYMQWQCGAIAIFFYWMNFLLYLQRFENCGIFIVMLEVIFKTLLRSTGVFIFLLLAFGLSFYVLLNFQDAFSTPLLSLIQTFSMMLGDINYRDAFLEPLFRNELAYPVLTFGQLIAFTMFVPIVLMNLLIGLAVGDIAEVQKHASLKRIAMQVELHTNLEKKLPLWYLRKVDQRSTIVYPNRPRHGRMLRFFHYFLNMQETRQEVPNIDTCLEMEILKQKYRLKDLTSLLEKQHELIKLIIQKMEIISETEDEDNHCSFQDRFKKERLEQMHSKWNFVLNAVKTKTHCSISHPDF
Summary of the method: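 Mouse TRPA1-expressing CHO cells, fluorescent Ca2+ dye loaded, were exposed 10 min to a test compound concentration series and then challenged with cinnamaldehyde. Peak fluorescence responses were used to derive concentration-dependent inhibition.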

human TRPM8 = human TRPM8 (Homo sapiens, UniProt Q7Z2W7); assay: Ca2+ responses evoked by 50 μM menthol; assay type: cell-based
human TRPM8, sequence (Q7Z2W7 whole entry): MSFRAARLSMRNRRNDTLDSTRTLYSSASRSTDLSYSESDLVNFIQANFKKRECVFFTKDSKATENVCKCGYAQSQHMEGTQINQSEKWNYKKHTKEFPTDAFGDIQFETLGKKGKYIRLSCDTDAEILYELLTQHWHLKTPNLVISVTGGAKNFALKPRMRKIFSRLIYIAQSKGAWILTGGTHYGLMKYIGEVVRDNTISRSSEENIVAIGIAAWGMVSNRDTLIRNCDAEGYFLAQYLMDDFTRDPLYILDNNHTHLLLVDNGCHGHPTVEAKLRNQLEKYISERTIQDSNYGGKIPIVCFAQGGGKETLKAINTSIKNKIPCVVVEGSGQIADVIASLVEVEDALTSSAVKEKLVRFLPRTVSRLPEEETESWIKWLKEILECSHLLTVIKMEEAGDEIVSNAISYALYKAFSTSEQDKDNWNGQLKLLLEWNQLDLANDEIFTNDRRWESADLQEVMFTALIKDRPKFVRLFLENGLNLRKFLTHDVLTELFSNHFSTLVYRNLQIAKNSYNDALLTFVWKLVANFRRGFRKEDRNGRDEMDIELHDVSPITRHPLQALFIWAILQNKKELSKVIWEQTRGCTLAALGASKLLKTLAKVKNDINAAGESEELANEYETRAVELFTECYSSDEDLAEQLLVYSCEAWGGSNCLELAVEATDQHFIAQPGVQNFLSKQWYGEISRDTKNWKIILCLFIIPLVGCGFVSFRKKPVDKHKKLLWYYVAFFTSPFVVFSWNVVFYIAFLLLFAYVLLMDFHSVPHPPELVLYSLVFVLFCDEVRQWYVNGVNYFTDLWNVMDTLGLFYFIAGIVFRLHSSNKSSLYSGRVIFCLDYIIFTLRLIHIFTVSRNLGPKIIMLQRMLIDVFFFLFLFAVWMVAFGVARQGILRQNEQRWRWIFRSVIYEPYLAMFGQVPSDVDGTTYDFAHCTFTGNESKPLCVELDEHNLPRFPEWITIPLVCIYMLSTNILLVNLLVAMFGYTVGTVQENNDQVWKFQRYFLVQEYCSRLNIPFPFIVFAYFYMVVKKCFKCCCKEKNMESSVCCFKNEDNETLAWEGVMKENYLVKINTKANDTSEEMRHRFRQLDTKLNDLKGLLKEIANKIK

guinea pigs [12] = assay: OVA challenge model of asthma in guinea pigs; assay type: in vivo, guinea pig; details: single oral administration of 70 mg/kg
Summary of the method: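 Hartley guinea pigs were immunised i.p. on days 0 and 7 with 100 mg OVA plus 80 mg alum in PBS. On day 28 they were challenged with nebulised 0.1% OVA in PBS for 30 min. Vehicle or test compound was given by gavage 3 h before challenge. Animals were euthanised 24 h later, with aortic blood taken for PK.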

[13] = Phase 1 SAD study, plasma PK; assay type: in vivo, human; details: healthy volunteers, dose increased from 75 mg to 600 mg
Summary of the method: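 Healthy volunteers in single-ascending-dose cohorts, randomised 6 test compound : 2 placebo, dosed fasted at 25, 75, 200 or 600 mg. Blood sampled before dose and at multiple time points after dose. Plasma concentrations measured by validated analytical methods.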

SMILES: CCC(=N\O)/C(C)=C/c1ccc(F)cc1 [A-967079, reference compound]
times less potent than GDC-0334 ([1]; HASMC contraction assay (Fig. 2 C)): ~500 times

clearances [2]: low to moderate
IC50 [3]: 3.6 nM
IC50 (dog TRPA1): 102 nM
metabolite stability in cross-species hepatocytes [4]: moderate to high
IC50 (guinea pig TRPA1): 11.1 nM
IC50 ([1]; Homo sapiens, HASMC, read-out: HASMC contraction IC50): 1.8 nM
IC50 (human TRPV1): > 10000 nM
IC50 (human TRPC6): > 10000 nM
Papp A→B at 180 min, 10 µM (MDCK permeability): 18.9 ×10⁻⁶ cm/s
IC50 (mouse TRPA1): 2.7 nM
IC50 (human TRPM8): > 10000 nM
SMILES: C[C@H]1[C@H](F)C[C@@H](C(=O)NCc2cc(-c3cnc(C(F)(F)F)nc3)ncc2C(F)(F)F)N1S(=O)(=O)c1ccc(F)cc1 [GDC-0334, (2S,4R,5S)-4-fluoro-1-(4-fluorophenylsulfonyl)-5-methyl-N-((5-(trifluoromethyl)-2-(2-(trifluoromethyl)pyrimidin-5-yl)pyridin-4-yl)methyl)pyrrolidine-2-carboxamide]
substance P (SP) in BALF after OVA challenge (rats [5]): significantly blunted an increase
AITC-induced DBF (rats [6]): Dose-dependent decreases in the DBF rise-times and maximal levels
AITC-induced pain and itch (healthy volunteers [7]; healthy volunteers dosed with 600 mg): near-complete inhibition
AITC-induced pain and itch (healthy volunteers [7]; healthy volunteers, 25-600 mg vs placebo, verbal rating 0–10): dose dependently reduced
DBF response to the AITC skin challenge (healthy volunteers [7]; healthy volunteers, AITC challenge 3–8 h after oral dosing): strong PD effect
free plasma concentration with near-complete inhibition of AITC-induced DBF (healthy volunteers [7]; healthy volunteers, free plasma): > 4.92 nM
plasma concentration with near-complete inhibition of AITC-induced DBF (healthy volunteers [7]; healthy volunteers, total plasma): > 250 ng/mL
AITC-induced DBF (guinea pigs [8]): dose-dependent reduction
Evans blue perfusion (AITC-induced vascular leakage) (rats [9]): Dose-dependent reductions
AITC-induced nocifensive behavior (rats [10]; 3-mg/kg dose): suppression comparable to that of Trpa1^−/− rats
AITC-induced nocifensive behavior (rats [10]; pretreatment, indicated doses): reduced AITC-induced nocifensive behavior in a dose-dependent manner
TEAEs thought to be related to treatment (healthy volunteers [11]): one case of mild headache
serious TEAEs (healthy volunteers [11]): no serious treatment-emergent AEs
tolerability (healthy volunteers [11]): well tolerated with only mild or moderate adverse events
effect on AITC-induced calcium flux (HASMCs): inhibited calcium flux
effect on AITC-induced calcium flux (HLFs): inhibited calcium flux
BALF infiltrates to the airways (guinea pigs [12]): significantly reduced BALF infiltrates
exposures (Cmax, AUC0–24h, AUC0–72h) vs dose [13]: Approximately dose-proportional increases
